# “And” between values parts separate entries of the source, which are not always exact repeats. Equal values may be shown once.
# Tested on: HEK-293T
# Experiment: Multiplex assay against HEK293T
# Format: toxicity, cell-based
# Conditions: human
# In short: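 Values for tubulin, mitochondrial-mass and membrane-permeability phenotypes are per cents of cells with healthy nuclei. These cells were identified by CellPathfinder machine-learning gating of live cells that had been stained at seeding with Hoechst33342, BioTracker Green Microtubule Cytoskeleton Dye, MitoTracker Red and Annexin V Alexa Fluor 680 and imaged on a CQ1 microscope at 37°C and 5% CO2 after compound addition. The gating first set Hoechst high-intensity objects apart from normal cells, then split normal cells into healthy, pyknosed or fragmented nuclei, and pyknosed cells into mitotic or apoptotic.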
# [1] = 12 h, 1 µM, compound concentration 1 uM
# [2] = 12 h, 10 µM, compound concentration 10 uM
# [3] = 24 h, 1 µM, compound concentration 1 uM
# [4] = 24 h, 10 µM, compound concentration 10 uM
# [5] = 48 h, 1 µM, compound concentration 1 uM
# [6] = 48 h, 10 µM, compound concentration 10 uM
structure (smiles),measurement,setting,value
Cc1cc(O)c(-c2ccc([C@@H](C)CN(C)C)cc2)c2c1[nH]c(=O)c1sccc12,Population Membrane Permeable-Phenotype (%),[1],0% and 1% and 7.14%
same,Population Mitotic Cells (%),[1],88.89% [middle of 4 runs]
same,Population Normal (%),[1],72% and 71% and 100%
same,Population Tubulin-Different-Phenotype (%),[1],74% [middle of 4 runs]
same,Total Cell Count,[1],209 and 207 and 208 and 140
same,Population Fragmented Nuclei (%),[2],6% and 7% and 2.23% and 0.71%
same,Population Membrane Permeable-Phenotype (%),[2],0% and 2.04% and 9.09%
same,Population Mitotic Cells (%),[2],62.79% [middle of 4 runs]
same,Population Normal (%),[2],58% and 71% and 100%
same,Population Pyknosed Nuclei (%),[2],75.89% [middle of 4 runs]
same,Population Tubulin-Different-Phenotype (%),[2],60% and 72% and 75.51% and 63.64%
same,Total Cell Count,[2],268 and 195 and 224 and 141
same,Population Apoptotic (%),[3],65% and 68% and 44.06% and 39.32%
same,Population Fragmented Nuclei (%),[3],9% and 2.63% and 2.94%
same,Population Hoechst High Intensity Objects (%),[3],21% and 1.72% and 0%
same,Population Membrane Permeable-Phenotype (%),[3],0% and 6.67%
same,Population Mitochondria Different-Phenotype (%),[3],89% [middle of 4 runs]
same,Population Mitotic Cells (%),[3],34% and 31% and 55.94% and 60.68%
same,Population Normal (%),[3],78% and 98.28% and 100%
same,Population Tubulin-Different-Phenotype (%),[3],67% [middle of 4 runs]
same,Total Cell Count,[3],230 and 205 and 232 and 136
same,Population Apoptotic (%),[4],73% and 85% and 61.29% and 65.71%
same,Population Fragmented Nuclei (%),[4],8% and 7% and 0.96% and 1.33%
same,Population Membrane Permeable-Phenotype (%),[4],1.92% [middle of 4 runs]
same,Population Mitochondria Different-Phenotype (%),[4],92% [middle of 4 runs]
same,Population Mitotic Cells (%),[4],34.29% [middle of 4 runs]
same,Population Normal (%),[4],63% and 74% and 99.52% and 100%
same,Population Tubulin-Different-Phenotype (%),[4],70% and 80% and 96.15% and 62.5%
same,Total Cell Count,[4],290 and 203 and 210 and 150
same,Population Apoptotic (%),[5],86% and 69% and 73.55% and 70.43%
same,Population Hoechst High Intensity Objects (%),[5],24% [middle of 4 runs]
same,Population Membrane Permeable-Phenotype (%),[5],0%
same,Population Mitochondria Different-Phenotype (%),[5],90% and 96% and 92% and 88.89%
same,Population Mitotic Cells (%),[5],29.57% [middle of 4 runs]
same,Population Normal (%),[5],75% and 74% and 99.03% and 100%
same,Population Tubulin-Different-Phenotype (%),[5],76% and 70% and 42.67% and 77.78%
same,Total Cell Count,[5],249 and 212 and 206 and 135
same,Population Apoptotic (%),[6],86% and 87% and 92.81% and 91.73%
same,Population Fragmented Nuclei (%),[6],13% [middle of 4 runs]
same,Population Membrane Permeable-Phenotype (%),[6],1% and 0% and 1.56%
same,Population Mitochondria Different-Phenotype (%),[6],92% and 100% and 87.5%
same,Population Mitotic Cells (%),[6],13% and 12% and 7.19% and 8.27%
same,Population Normal (%),[6],59% and 65% and 99.52% and 100%
same,Population Tubulin-Different-Phenotype (%),[6],54% and 73% and 90.62% and 87.5%
same,Total Cell Count,[6],223 [middle of 4 runs]
Cn1cnc(-c2cnc(O[C@H]3CCN(C(=O)Cc4ccc(OC(F)(F)F)cc4)C[C@H]3F)c(C(N)=O)c2)c1,Population Hoechst High Intensity Objects (%),[1],0.47% and 4.71%
same,Population Mitotic Cells (%),[1],91.23% and 91.04%
same,Population Normal (%),[1],99.53% and 95.29%
same,Population Pyknosed Nuclei (%),[1],40.24% and 73.63%
same,Total Cell Count,[1],191
same,Population Hoechst High Intensity Objects (%),[2],0.68% and 0.69%
same,Population Mitotic Cells (%),[2],87.04% and 85.37%
same,Population Normal (%),[2],99.32% and 99.31%
same,Population Pyknosed Nuclei (%),[2],55.29% and 86.01%
same,Total Cell Count,[2],144
same,Population Healthy Nuclei (%),[3],76.21% and 29.41%
same,Population Hoechst High Intensity Objects (%),[3],0.45% and 3.61%
same,Population Mitotic Cells (%),[3],88.44% and 91.13%
same,Population Normal (%),[3],99.55% and 96.39%
same,Population Pyknosed Nuclei (%),[3],22.27% and 66.31%
same,Population Hoechst High Intensity Objects (%),[4],0.8% and 0%
same,Population Mitotic Cells (%),[4],68.57% and 83.33%
same,Population Normal (%),[4],99.2% and 100%
same,Population Pyknosed Nuclei (%),[4],37.84% and 76.43%
same,Total Cell Count,[4],373 and 157
same,Population Healthy Nuclei (%),[5],86.49% and 68.91%
same,Population Hoechst High Intensity Objects (%),[5],0% and 0.42%
same,Population Mitotic Cells (%),[5],89.54% and 83.58%
same,Population Normal (%),[5],100% and 99.58%
same,Population Pyknosed Nuclei (%),[5],10.34% and 28.15%
same,Population Healthy Nuclei (%),[6],80.81% and 60.93%
same,Population Hoechst High Intensity Objects (%),[6],0% and 2.27%
same,Population Mitotic Cells (%),[6],82.61% and 79.27%
same,Population Normal (%),[6],100% and 97.73%
same,Population Pyknosed Nuclei (%),[6],16.11% and 38.14%
CCN1CCN(Cc2ccc(Nc3ncc(F)c(-c4cc(F)c5nc(C)n(C(C)C)c5c4)n3)nc2)CC1.CS(=O)(=O)O,Population Fragmented Nuclei (%),[1],2.72% and 5.37%
same,Population Healthy Nuclei (%),[1],46.26% and 18.79%
same,Population Hoechst High Intensity Objects (%),[1],1.01% and 0%
same,Population Membrane Permeable-Phenotype (%),[1],0.74% and 0%
same,Population Mitotic Cells (%),[1],90.67% and 79.65%
same,Population Normal (%),[1],98.99% and 100%
same,Population Pyknosed Nuclei (%),[1],51.02% and 75.84%
same,Population Tubulin-Different-Phenotype (%),[1],23.53% and 64.29%
same,Total Cell Count,[1],297 and 149
same,Population Fragmented Nuclei (%),[2],1.2% and 2.36%
same,Population Hoechst High Intensity Objects (%),[2],0.4% and 0%
same,Population Membrane Permeable-Phenotype (%),[2],0%
same,Population Mitochondria Different-Phenotype (%),[2],53.85% and 28.57%
same,Population Mitotic Cells (%),[2],88.21% and 74.36%
same,Population Normal (%),[2],99.6% and 100%
same,Population Pyknosed Nuclei (%),[2],78% and 92.13%
same,Population Tubulin-Different-Phenotype (%),[2],84.62% and 28.57%
same,Total Cell Count,[2],251 and 127
same,Population Fragmented Nuclei (%),[3],1.38% and 4.83%
same,Population Healthy Nuclei (%),[3],71.43% and 24.14%
same,Population Hoechst High Intensity Objects (%),[3],0.23% and 0%
same,Population Membrane Permeable-Phenotype (%),[3],2.9% and 2.86%
same,Population Mitochondria Different-Phenotype (%),[3],26.13% and 22.86%
same,Population Mitotic Cells (%),[3],82.2% and 83.5%
same,Population Normal (%),[3],99.77% and 100%
same,Population Pyknosed Nuclei (%),[3],27.19% and 71.03%
same,Population Tubulin-Different-Phenotype (%),[3],47.42% and 25.71%
same,Total Cell Count,[3],435 and 145
same,Population Fragmented Nuclei (%),[4],0.69% and 4.07%
same,Population Healthy Nuclei (%),[4],25.86% and 10.57%
same,Population Hoechst High Intensity Objects (%),[4],0%
same,Population Membrane Permeable-Phenotype (%),[4],0% and 23.08%
same,Population Mitochondria Different-Phenotype (%),[4],52% and 38.46%
same,Population Mitotic Cells (%),[4],64.32% and 55.24%
same,Population Normal (%),[4],100%
same,Population Pyknosed Nuclei (%),[4],73.45% and 85.37%
same,Population Tubulin-Different-Phenotype (%),[4],93.33% and 53.85%
same,Total Cell Count,[4],290 and 123
same,Population Fragmented Nuclei (%),[5],2.67% and 1.8%
same,Population Healthy Nuclei (%),[5],85.01% and 53.89%
same,Population Hoechst High Intensity Objects (%),[5],0.13% and 0%
same,Population Membrane Permeable-Phenotype (%),[5],9.27% and 2.22%
same,Population Mitochondria Different-Phenotype (%),[5],37.67% and 48.89%
same,Population Mitotic Cells (%),[5],82.47% and 79.73%
same,Population Normal (%),[5],99.87% and 100%
same,Population Fragmented Nuclei (%),[6],3.24% and 4.8%
same,Population Healthy Nuclei (%),[6],28.78% and 13.6%
same,Population Hoechst High Intensity Objects (%),[6],0% and 0.79%
same,Population Membrane Permeable-Phenotype (%),[6],1.25% and 0%
same,Population Mitochondria Different-Phenotype (%),[6],96.25% and 58.82%
same,Population Mitotic Cells (%),[6],30.16% and 40.2%
same,Population Normal (%),[6],100% and 99.21%
same,Population Pyknosed Nuclei (%),[6],67.99% and 81.6%
same,Population Tubulin-Different-Phenotype (%),[6],85% and 58.82%
same,Total Cell Count,[6],278 and 126
CCn1c(-c2nc3cc(C(=O)N4CCCC(N)C4)ccc3n2C)cc2ccccc21.Cl (configuration not stated),Population Fragmented Nuclei (%),[1],9% and 5% and 1.84% and 3.31%
same,Population Hoechst High Intensity Objects (%),[1],7% and 6% and 0%
same,Population Membrane Permeable-Phenotype (%),[1],0%
same,Population Mitochondria Different-Phenotype (%),[1],52% [middle of 4 runs]
same,Population Mitotic Cells (%),[1],87.4% [middle of 4 runs]
same,Population Normal (%),[1],92% and 93% and 100%
same,Total Cell Count,[1],351 [middle of 4 runs]
same,Population Fragmented Nuclei (%),[2],8% and 6% and 2.45% and 0.66%
same,Population Hoechst High Intensity Objects (%),[2],8% [middle of 4 runs]
same,Population Membrane Permeable-Phenotype (%),[2],0% and 0.78%
same,Population Mitotic Cells (%),[2],46% and 86.32% and 69.7%
same,Population Normal (%),[2],88% and 91% and 99.7% and 100%
same,Population Tubulin-Different-Phenotype (%),[2],66.67% [middle of 4 runs]
same,Total Cell Count,[2],398 [middle of 4 runs]
same,Population Fragmented Nuclei (%),[3],9% and 1.41% and 1.3%
same,Population Healthy Nuclei (%),[3],79% [middle of 4 runs]
same,Population Hoechst High Intensity Objects (%),[3],6% and 4% and 0.2% and 0%
same,Population Membrane Permeable-Phenotype (%),[3],0% and 1.42% and 4.76%
same,Population Mitochondria Different-Phenotype (%),[3],37% [middle of 4 runs]
same,Population Mitotic Cells (%),[3],64% and 60% and 92.7% and 77.27%
same,Population Normal (%),[3],93% and 95% and 99.8% and 100%
same,Population Tubulin-Different-Phenotype (%),[3],22% and 14% and 16.24% and 11.9%
same,Population Apoptotic (%),[4],51% and 40% and 33.59% and 49.56%
same,Population Hoechst High Intensity Objects (%),[4],12% and 9% and 0%
same,Population Membrane Permeable-Phenotype (%),[4],1% and 0% and 0.79%
same,Population Mitochondria Different-Phenotype (%),[4],72% [middle of 4 runs]
same,Population Mitotic Cells (%),[4],48% and 59% and 66.41% and 50.44%
same,Population Normal (%),[4],87% and 90% and 100%
same,Population Tubulin-Different-Phenotype (%),[4],64% and 58% and 63.64% and 33.33%
same,Population Fragmented Nuclei (%),[5],12% [middle of 4 runs]
same,Population Healthy Nuclei (%),[5],79% and 81% and 86.51% and 57.44%
same,Population Hoechst High Intensity Objects (%),[5],5% and 4% and 0%
same,Population Membrane Permeable-Phenotype (%),[5],1% and 0% and 6.55% and 0.89%
same,Population Mitochondria Different-Phenotype (%),[5],28% [middle of 4 runs]
same,Population Mitotic Cells (%),[5],79% and 85% and 95.24% and 75.9%
same,Population Normal (%),[5],94% and 95% and 100%
same,Population Apoptotic (%),[6],50% and 52% and 28.06% and 40.68%
same,Population Healthy Nuclei (%),[6],73% and 79% and 77.55% and 60.49%
same,Population Membrane Permeable-Phenotype (%),[6],0% and 1.26% and 2.04%
same,Population Mitochondria Different-Phenotype (%),[6],65% and 71% and 79.5% and 83.67%
same,Population Mitotic Cells (%),[6],49% and 47% and 71.94% and 59.32%
same,Population Normal (%),[6],84% and 91% and 99.86% and 97.59%

# Source: ChEMBL document CHEMBL5724801, “EUbOPEN Chemogenomics Library - Multiplex” (2024)
